Structures can show the parent of a compound that is named as a salt.
Columns and labels:
[1] = test system: KB; test: Cytotoxicity against human KB cells after 3 days by MTT assay; format: functional, cell-based; settings: 72 h
Procedure, shortened: (§1)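 Cells grown in RPMI 1640 with 10% fetal calf serum, plated at 2 × 10^4 cells, held 12 h at 37 °C in 5% CO2, then exposed to test sample for 3 days at 37 °C. MTT added for 4 h, formazan dissolved in DMSO, absorbance read at 570 nm. IC50 taken as 50% growth inhibition relative to untreated control; each experiment run at least 3 times.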

[2] = test system: SK-OV-3; test: Cytotoxicity against human SKOV3 cells after 3 days by MTT assay; format: functional, cell-based; settings: SK-OV-3, 72 h; procedure, shortened: as §1
[3] = test system: SF-268; test: Cytotoxicity against human SF268 cells after 3 days by MTT assay; format: functional, cell-based; settings: SF-268, 72 h; procedure, shortened: as §1
[4] = test system: NCI-H460; test: Cytotoxicity against human NCI-H460 cells after 3 days by MTT assay; format: functional, cell-based; settings: NCI-H460, 72 h; procedure, shortened: as §1
[5] = Cytotoxicity against human RKOp27 cells after 3 days by MTT assay; format: functional, cell-based; settings: RKOp27, 72 h; procedure, shortened: as §1
[6] = test system: HL-60; test: Cytotoxicity against human HL60 cells after 3 days by MTT assay; format: functional, cell-based; settings: HL-60, 72 h
[7] = test system: U-937; test: Cytotoxicity against human U937 cells after 3 days by MTT assay; format: functional, cell-based; settings: U-937, 72 h; procedure, shortened: as §1
[8] = test system: K562; test: Cytotoxicity against human K562 cells after 3 days by MTT assay; format: functional, cell-based; settings: K562, 72 h; procedure, shortened: as §1
[9] = test system: G-361; test: Cytotoxicity against human G361 cells after 3 days by MTT assay; format: functional, cell-based; settings: G-361, 72 h; procedure, shortened: as §1
[10] = test system: SK-MEL-28; test: Cytotoxicity against human SK-MEL-28 cells after 3 days by MTT assay; format: functional, cell-based; settings: SK-MEL-28, 72 h; procedure, shortened: as §1
[11] = test system: GOTO; test: Cytotoxicity against human GOTO cells after 3 days by MTT assay; format: functional, cell-based; settings: 72 h; procedure, shortened: as §1
[12] = test system: NB1; test: Cytotoxicity against human NB-1 cells after 3 days by MTT assay; format: functional, cell-based; settings: NB1, 72 h; procedure, shortened: as §1
[13] = Toxicity in ip dosed mouse assessed as mortality after 24 hrs; format: organism-based; settings: in vivo
Procedure, shortened: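 Lorke two-phase design in mice, single intraperitoneal dose per group. Phase 1: three groups of three animals, each group one dose, observed 24 h for mortality and general behaviour. Phase 2: 3–4 groups of one mouse, doses chosen from phase 1 findings, observed 24 h. LD50 taken as geometric mean of lowest lethal dose and highest non-lethal dose; reported in mg/kg.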

SMILES | IC50 [1] [nM] | IC50 [2] [nM] | IC50 [3] [nM] | IC50 [4] [nM] | IC50 [5] [nM] | IC50 [6] [nM] | IC50 [7] [nM] | IC50 [8] [nM] | IC50 [9] [nM] | IC50 [10] [nM] | IC50 [11] [nM] | IC50 [12] [nM] | LD50 at 24 h [13] [mg/kg]
N#Cc1c(NC(N)=O)nc(SCc2nc3ccccc3[nH]2)nc1-c1ccccc1 | 9.6 | 6.75 | 3.37 | 14.7 | 2.5 | 2.9 | 3.37 | 4.54 | 2.55 | 4.8 | 11.3 | 7.35 | 347
Cc1ccc(S(=O)(=O)N2CCN(c3nc(SCc4nc5ccccc5[nH]4)nc(-c4ccccc4)c3C#N)CC2)cc1 | 3.28 | 4.54 | 7.81 | 22.7 | 2.5 | 4.23 | 4.1 | 11.3 | 4.38 | 4.38 | 4.38 | 6.75 | 345
N#Cc1c(-c2ccccc2)nc(SCc2nc3ccccc3[nH]2)nc1N1CCN(C(=O)c2ccc([N+](=O)[O-])cc2)CC1 | 7.35 | 8.62 | 5.81 | 4.46 | 7.81 | 2.9 | 5.2 | 4.38 | 2.4 | 2.77 | 5.81 | 13.2 | 327
CNc1nc(SCc2nc3ccccc3[nH]2)nc(-c2ccccc2)c1C#N | 2.7 | 3 | 3.2 | 3.2 | 3.7 | 6.57 | 19.2 | 13.2 | 12.5 | 2.87 | 3.28 | 4.46 | 302
N#Cc1c(NNC(N)=S)nc(SCc2nc3ccccc3[nH]2)nc1-c1ccccc1 | 3 | 3 | 3.37 | 3.37 | 3.2 | 4.54 | 3 | 8.9 | 3.96 | 3.2 | 2.55 | 5.81 | 345
N#Cc1c(Nc2nccs2)nc(SCc2nc3ccccc3[nH]2)nc1-c1ccccc1 | 14.7 | 5.81 | 2.55 | 3.37 | 3.2 | 11.9 | 3.8 | 14.7 | 11.9 | 8.9 | 5.1 | 3.2 | 349
N#Cc1c(Nc2ccccn2)nc(SCc2nc3ccccc3[nH]2)nc1-c1ccccc1 | 7.35 | 5.81 | 6.75 | 2.8 | 3.8 | 20 | 2.55 | 7 | 8.9 | 8.9 | 2.5 | 3.9 | 367
N#Cc1c(-c2ccccc2)nc(SCc2nc3ccccc3[nH]2)nc1N1CCN(S(=O)(=O)c2ccccc2[N+](=O)[O-])CC1 | 4.44 | 3.2 | 3 | 3.7 | 5.6 | 2.77 | 3.28 | 14.7 | 9.6 | 8.9 | 3 | 2.5 | 325
N#Cc1c(-c2ccccc2)nc(SCc2nc3ccccc3[nH]2)nc1N1CCN(S(=O)(=O)c2ccccc2)CC1 | 3 | 2.77 | 2.87 | 4.6 | 7.35 | 4.23 | 6.2 | 3 | 8.62 | 6.41 | 5.81 | 3.28 | 327
CN1CCN(c2nc(SCc3nc4ccccc4[nH]3)nc(-c3ccccc3)c2C#N)CC1 | 2.7 | 1600 | 6.9 | 2.84 | 5.4 | 2.8 | 6.75 | 2.4 | 14.7 | 20 | 3.37 | 2.4 | 384
N#Cc1c(Cl)nc(SCc2nc3ccccc3[nH]2)nc1-c1ccccc1 | 3.7 | 3.37 | 3.2 | 3.28 | 4.38 | 4.46 | 4.46 | 11.3 | 12.5 | 3.28 | 8.62 | 2.87 | 313
N#Cc1c(-c2ccccc2)nc(SCc2nc3ccccc3[nH]2)nc1N1CCNCC1 | 2.87 | 2.63 | 20000 | 7.35 | 5.81 | 4 | 5.81 | 4.38 | 2.5 | 2.6 | 3.7 | 6.75 | 300
N#Cc1c(NC(N)=S)nc(SCc2nc3ccccc3[nH]2)nc1-c1ccccc1 | 3.2 | 7.81 | 3.37 | 3.37 | 2.63 | 5.81 | 20 | 11.9 | 5.81 | 4.8 | 4.8 | 11.9 | 327
Cl.N=c1[nH]c(=S)[nH]c2nc(SCc3nc4ccccc4[nH]3)nc(-c3ccccc3)c12 | 7.3 | 3.5 | 3.5 | 3 | 2.5 | 6.75 | 2.8 | 14.7 | 3.37 | 3.37 | 11.9 | 3.28 | 389
N#Cc1c(O)nc(SCc2nc3ccccc3[nH]2)nc1-c1ccccc1 | 6.2 | 2.55 | 3.2 | 2.5 | 6.09 | 2.55 | 3.28 | 4.63 | 3.43 | 7.7 | 7.81 | 6.57 | 345
Cl.N=c1[nH]c(=O)[nH]c2nc(SCc3nc4ccccc4[nH]3)nc(-c3ccccc3)c12 | 2.5 | 3.2 | 2.84 | 2.84 | 2.7 | 3.1 | 2.87 | 14.7 | 3.2 | 8.9 | 8.9 | 11.3 | 346
CCNc1nc(SCc2nc3ccccc3[nH]2)nc(-c2ccccc2)c1C#N | 7.35 | 7.35 | 7.35 | 2.87 | 7.35 | 3.96 | 2.63 | 4.38 | 4.38 | 5.3 | 3.96 | 2.63 | 325
N#Cc1c(Nc2ccncc2)nc(SCc2nc3ccccc3[nH]2)nc1-c1ccccc1 | 3.2 | 4.46 | 2.4 | 2.77 | 5.81 | 2.77 | 7.35 | 10 | 2.55 | 4.46 | 2.55 | 6.75 | 316
N#Cc1c(NN)nc(SCc2nc3ccccc3[nH]2)nc1-c1ccccc1 | 2.55 | 2.7 | 2.77 | 2.6 | 2.55 | 11.9 | 3.9 | 14.7 | 14.7 | 3 | 2.68 | 5.4 | 344
N#Cc1c(-c2ccccc2)nc(SCc2nc3ccccc3[nH]2)nc1N1CCN(C(=O)c2ccccc2)CC1 | 3 | 4 | 2.8 | 3.2 | 2.55 | 6.75 | 2.68 | 3.4 | 2.4 | 8.9 | 8.62 | 7.35 | 327
ClCc1nc2ccccc2[nH]1 | – | – | – | – | – | – | – | – | – | – | – | – | 253
CCCCCOC(=O)Nc1nc(=O)n([C@@H]2O[C@H](C)[C@@H](O)[C@H]2O)cc1F [CAPECITABINE] | – | – | – | – | 4330 | – | – | – | – | – | – | – | –
Nc1ccn([C@@H]2O[C@H](CO)[C@@H](O)[C@@H]2O)c(=O)n1 [CYTARABINE] | – | – | 7680 | – | – | – | – | – | – | – | – | – | –
COc1cccc2c1C(=O)c1c(O)c3c(c(O)c1C2=O)C[C@@](O)(C(=O)CO)C[C@@H]3O[C@H]1C[C@H](N)[C@H](O)[C@H](C)O1 [DOXORUBICIN] | – | 4160 | – | – | – | – | – | 6.12 | – | – | – | – | –
O=c1[nH]cc(F)c(=O)[nH]1 [FLUOROURACIL] | 4460 | – | – | – | – | – | – | – | – | – | – | – | –
Nc1ccn([C@@H]2O[C@H](CO)[C@@H](O)C2(F)F)c(=O)n1 [GEMCITABINE HYDROCHLORIDE] | – | – | – | 2130 | – | – | – | – | – | – | – | – | –

Source: ChEMBL document CHEMBL1165908, “Novel benzimidazole-pyrimidine conjugates as potent antitumor agents” (Eur J Med Chem, 2010)
